In ChEMBL document CHEMBL1126988, “Quinolone antibacterials containing the new 7-[3-(1-aminoethyl)-1- pyrrolidinyl] side chain: the effects of the 1-aminoethyl moiety and its stereochemical configurations on potency and in vivo efficacy” (J Med Chem, 1993):
Converted amounts (≈) assume the structure as drawn.

Legend:
Assay type in all cases: functional
Klebsiella pneumoniae = assay: Minimum inhibitory concentration was evaluated in vitro against Klebsiella pneumoniae MGH2; settings: Klebsiella pneumoniae; read-out: MIC
Outline: (§1)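 Standard microtitration broth assay against a panel of 10 Gram-positive and Gram-negative organisms. MIC read in µg/mL and averaged over multiple experiments.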

Streptococcus pyogenes [1] = assay: Compounds were evaluated in vivo for antibacterial activity for mouse protection against Streptococcus pyogenes C 203 after oral administration; settings: Streptococcus pyogenes, C 203, po; read-out: PD50
Escherichia coli [2] = assay: Antibacterial activity against Escherichia coli Vogel after oral administration in mouse; settings: for ED50: Escherichia coli, po, read-out: PD50
Staphylococcus aureus [3] = assay: Minimum inhibitory concentration was evaluated in vitro against Staphylococcus aureus UC 76; settings: Staphylococcus aureus; read-out: MIC; outline: as §1
Streptococcus pyogenes [4] = assay: Antibacterial activity measured as mouse protection against Streptococcus pyogenes C 203 after subcutaneous administration; settings: Streptococcus pyogenes, C 203, sc; read-out: PD50
Streptococcus pyogenes [5] = assay: Minimum inhibitory concentration was evaluated in vitro against Streptococcus pyogenes C 203; settings: Streptococcus pyogenes; read-out: MIC; outline: as §1
Escherichia coli [6] = assay: Antibacterial activity against Escherichia coli Vogel after subcutaneous administration in mouse; settings: Escherichia coli, sc; read-out: PD50
Enterobacter cloacae = assay: Minimum inhibitory concentration in vitro against Enterobacter cloacae MA 2646; settings: Enterobacter cloacae; read-out: MIC
Escherichia coli [7] = assay: Antibacterial activity in vitro against Escherichia coli Vogel; settings: Escherichia coli; read-out: MIC; outline: as §1
Staphylococcus aureus [8] = assay: Minimum inhibitory concentration was evaluated in vitro against Staphylococcus aureus H 228; settings: Staphylococcus aureus; read-out: MIC; outline: as §1
Pseudomonas aeruginosa = assay: Minimum inhibitory concentration was evaluated in vitro against Pseudomonas aeruginosa UI-18; settings: Pseudomonas aeruginosa; read-out: MIC; outline: as §1
Streptococcus pneumoniae = assay: Minimum inhibitory concentration was evaluated in vitro against Streptococcus pneumoniae SV-1; settings: Streptococcus pneumoniae; read-out: MIC; outline: as §1
Enterococcus faecalis = assay: Minimum inhibitory concentration was evaluated in vitro against Enterococcus faecalis MGH-2; settings: Enterococcus faecalis; read-out: MIC; outline: as §1
Providencia rettgeri = assay: Minimum inhibitory concentration was evaluated in vitro against Providencia rettgeri M1771; settings: Providencia rettgeri; read-out: MIC; outline: as §1

Structure (SMILES)	MIC (Klebsiella pneumoniae) [µg/mL]	ED50 (Streptococcus pyogenes [1]) [mg/kg]	ED50 (Escherichia coli [2]) [mg/kg]	MIC (Staphylococcus aureus [3]) [µg/mL]	ED50 (Streptococcus pyogenes [4]) [mg/kg]	MIC (Streptococcus pyogenes [5]) [µg/mL]	ED50 (Escherichia coli [6]) [mg/kg]	MIC (Enterobacter cloacae) [µg/mL]	MIC (Escherichia coli [7]) [µg/mL]	MIC (Staphylococcus aureus [8]) [µg/mL]	MIC (Pseudomonas aeruginosa) [µg/mL]	MIC (Streptococcus pneumoniae) [µg/mL]	MIC (Enterococcus faecalis) [µg/mL]	MIC (Providencia rettgeri) [µg/mL]	PD50 (Escherichia coli [2]) [mg/kg]
CNCC1CCN(c2nc3c(cc2F)c(=O)c(C(=O)O)cn3C2CC2)C1 (stereo not given)	0.2 (≈ 0.555 µM)	21	3	0.025 (≈ 0.0694 µM)	7	0.05 (≈ 0.139 µM)	1	0.2 (≈ 0.555 µM)	0.1 (≈ 0.277 µM)	0.2 (≈ 0.555 µM)	0.8 (≈ 2.22 µM)	0.025 (≈ 0.0694 µM)	0.2 (≈ 0.555 µM)	0.4 (≈ 1.11 µM)	
CC(N)C1CCN(c2c(F)cc3c(=O)c(C(=O)O)cn(C4CC4)c3c2F)C1 (racemic)	0.013 (≈ 0.0344 µM)	0.4	2	0.003 (≈ 0.00795 µM)	0.1	0.006 (≈ 0.0159 µM)	0.3	0.013 (≈ 0.0344 µM)	0.013 (≈ 0.0344 µM)	0.013 (≈ 0.0344 µM)	0.4 (≈ 1.06 µM)	0.006 (≈ 0.0159 µM)	0.006 (≈ 0.0159 µM)	0.025 (≈ 0.0662 µM)	
CCN[C@H](C)[C@H]1CCN(c2nc3c(cc2F)c(=O)c(C(=O)O)cn3-c2ccc(F)cc2F)C1 (racemic)	0.8 (≈ 1.74 µM)	2	25	0.013 (≈ 0.0282 µM)	2	0.1 (≈ 0.217 µM)	13	0.8 (≈ 1.74 µM)	0.4 (≈ 0.869 µM)	0.05 (≈ 0.109 µM)	3.1 (≈ 6.73 µM)	0.1 (≈ 0.217 µM)	0.2 (≈ 0.434 µM)	1.6 (≈ 3.47 µM)	
CN[C@H](C)[C@@H]1CCN(c2c(F)cc3c(=O)c(C(=O)O)cn(C4CC4)c3c2OC)C1	0.2 (≈ 0.496 µM)	4	12	0.013 (≈ 0.0322 µM)	1	0.025 (≈ 0.062 µM)	3	0.1 (≈ 0.248 µM)	0.1 (≈ 0.248 µM)	0.05 (≈ 0.124 µM)	3.1 (≈ 7.68 µM)	0.013 (≈ 0.0322 µM)	0.05 (≈ 0.124 µM)	0.4 (≈ 0.991 µM)	
O=C(O)c1cn(C2CC2)c2cc(N3CCNCC3)c(F)cc2c1=O [CIPROFLOXACIN]	0.05 (≈ 0.151 µM)		1				0.3			3.1 (≈ 9.36 µM)		1.6 (≈ 4.83 µM)			
CCn1cc(C(=O)O)c(=O)c2cc(F)c(N3CCC(N)C3)c(OC)c21 (stereo not given)	0.2 (≈ 0.572 µM)	74	13	0.05 (≈ 0.143 µM)	25	0.2 (≈ 0.572 µM)	7	0.2 (≈ 0.572 µM)	0.2 (≈ 0.572 µM)	0.2 (≈ 0.572 µM)	0.8 (≈ 2.29 µM)	0.4 (≈ 1.14 µM)	0.4 (≈ 1.14 µM)	0.4 (≈ 1.14 µM)	
CCNCC1CCN(c2cc3c(cc2F)c(=O)c(C(=O)O)cn3C2CC2)C1 (stereo not given)				0.013 (≈ 0.0348 µM)	5		3								
CCn1cc(C(=O)O)c(=O)c2cc(F)c(N3CCC(C(C)NC)C3)c(OC)c21 (racemic)	0.2 (≈ 0.511 µM)	2	22	0.003 (≈ 0.00766 µM)	0.3	0.013 (≈ 0.0332 µM)	4	0.8 (≈ 2.04 µM)	0.2 (≈ 0.511 µM)	0.025 (≈ 0.0639 µM)	1.6 (≈ 4.09 µM)	0.013 (≈ 0.0332 µM)	0.025 (≈ 0.0639 µM)	0.4 (≈ 1.02 µM)	
CC1(CN)CCN(c2c(F)c(N)c3c(=O)c(C(=O)O)cn(C4CC4)c3c2F)C1 (stereo not given)	0.1 (≈ 0.255 µM)	8		0.003 (≈ 0.00765 µM)	1	0.013 (≈ 0.0331 µM)	1	0.1 (≈ 0.255 µM)	0.2 (≈ 0.51 µM)	0.013 (≈ 0.0331 µM)	0.8 (≈ 2.04 µM)	0.003 (≈ 0.00765 µM)	0.025 (≈ 0.0637 µM)	0.2 (≈ 0.51 µM)	9
COc1c(N2CCC(C)(CN)C2)c(F)cc2c(=O)c(C(=O)O)cn(C3CC3)c12 (stereo not given)	0.2 (≈ 0.514 µM)	5	18	0.006 (≈ 0.0154 µM)	1	0.013 (≈ 0.0334 µM)	3	0.1 (≈ 0.257 µM)	0.1 (≈ 0.257 µM)	0.025 (≈ 0.0642 µM)	1.6 (≈ 4.11 µM)	0.013 (≈ 0.0334 µM)	0.025 (≈ 0.0642 µM)	0.4 (≈ 1.03 µM)	
CCn1cc(C(=O)O)c(=O)c2cc(F)c(N3CCC(N)C3)c(F)c21 (stereo not given)	0.1 (≈ 0.296 µM)	21	3	0.05 (≈ 0.148 µM)	7		1		0.05 (≈ 0.148 µM)	0.2 (≈ 0.593 µM)	0.2 (≈ 0.593 µM)			0.1 (≈ 0.296 µM)	
